TRPC4 block: inhibitors of mouse TRPC4 channel; Q9QUQ5; HEK293 TRPC4beta/mu-opioid, DAMGO-evoked Fluo4 calcium flux; stronger effect = lower value; B-score at 10 µM; hit rate 0.39% among 300,000;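 active = B-score over 3 SD under the library average, no early fluorescence shift, positive overall ratio signal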
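Assay system: TRPC4beta/mu-opioid receptor HEK293 cell line; compound dosing: single concentration per test compound; detection: Fluo4 Ca2+ flux fluorescence; evaluation: per-well B score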
TRPC4 agonist: opens the mouse TRPC4 cation channel; Q9QUQ5; HEK293 TRPC4beta/mu-opioid, Fluo4 calcium fluorescence; stronger effect = higher value; B-score at 10 µM; hit rate 0.49% among 310,000;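 active = B-score above 5 SD of library B-scores, and initial fluorescence ratio not above library mean plus 5 SD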;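 also: positive B-score marks a calcium rise read as TRPC4 activation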
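Test system: HEK293 cells stably co-expressing mouse TRPC4beta and mu-opioid receptor | Schedule: Fluo4 dye loading 45 min at room temperature, 110 s recording | Measured by: Kinetic Fluo4 calcium fluorescence, 5 s baseline at 1 Hz | Evaluation: B score of integrated ratio | Controls: Buffer (low) and maximal DAMGO (high)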
Kir21 inh: inhibitors of mouse Kir2.1 inward-rectifier potassium channel. hit rate 0.85% among 310,000. HEK293-Kir2.1, FluxOR thallium flux fluorescence; stronger effect = lower value. P35561. B-score at 10 µM;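 active = fluorescence ratio B-score at or below minus 3 SD of library scores, with starting-brightness B-score within 2 SD, cut at about -4.2 in these data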;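 also: channel flux triggered by added potassium and thallium sulfate stimulus; B-score of peak minus minimum fluorescence over baseline after thallium stimulus; more negative B-score means stronger Kir2.1 block with less thallium influx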
TRPC6 inh: blocks the mouse TRPC6 cation channel | AID 2553 | B-score at 10 µM | hit rate 1.1% among 310,000 | Q61143 | HEK293-TRPC6, membrane potential dye, ACh-evoked depolarization; stronger effect = lower value;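 active = B-score under library mean minus 3 SD, initial fluorescence not abnormally high, positive integrated signal ratio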;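 also: B-score derived from integrated fluorescence ratio over the kinetic read; more negative B-score means stronger inhibition of depolarization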
Target sequence (Q61143 whole entry, looked up): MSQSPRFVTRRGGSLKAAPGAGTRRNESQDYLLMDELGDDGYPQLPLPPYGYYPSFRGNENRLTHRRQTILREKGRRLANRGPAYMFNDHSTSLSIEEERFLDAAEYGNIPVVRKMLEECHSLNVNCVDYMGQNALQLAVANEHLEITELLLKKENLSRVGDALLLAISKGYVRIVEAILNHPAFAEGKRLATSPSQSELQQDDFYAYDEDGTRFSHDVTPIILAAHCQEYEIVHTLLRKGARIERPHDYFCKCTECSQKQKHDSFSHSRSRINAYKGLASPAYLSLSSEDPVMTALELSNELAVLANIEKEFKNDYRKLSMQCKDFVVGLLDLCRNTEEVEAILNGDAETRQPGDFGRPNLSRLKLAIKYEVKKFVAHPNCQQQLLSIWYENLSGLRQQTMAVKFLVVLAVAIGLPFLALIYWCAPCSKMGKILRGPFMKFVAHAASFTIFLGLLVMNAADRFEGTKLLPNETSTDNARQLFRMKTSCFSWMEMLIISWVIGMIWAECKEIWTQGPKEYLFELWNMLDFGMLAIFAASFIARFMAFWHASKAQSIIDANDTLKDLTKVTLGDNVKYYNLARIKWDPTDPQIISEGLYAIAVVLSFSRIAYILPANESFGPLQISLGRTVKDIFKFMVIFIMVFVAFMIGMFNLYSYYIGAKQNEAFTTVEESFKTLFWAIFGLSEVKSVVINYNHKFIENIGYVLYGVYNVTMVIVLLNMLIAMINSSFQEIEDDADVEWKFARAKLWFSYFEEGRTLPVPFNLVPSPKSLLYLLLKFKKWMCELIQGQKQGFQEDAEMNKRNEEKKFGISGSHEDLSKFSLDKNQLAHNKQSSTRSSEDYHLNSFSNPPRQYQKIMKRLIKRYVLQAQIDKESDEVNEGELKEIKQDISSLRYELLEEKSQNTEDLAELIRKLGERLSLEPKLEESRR
TRPC4 PAM: TRPC4 (mouse) allosteric potentiation; Q9QUQ5; HEK293 TRPC4beta/mu-opioid, DAMGO EC20, Fluo-4 Ca2+ flux; stronger effect = higher value; B-score at 10 µM; hit rate 0.42% among 310,000; AID 2227;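 active = B-score of calcium response area above 5 SD of library B-scores, with initial fluorescence ratio within 5 SD of library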;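 also: B-score of integrated fluorescence ratio over time as area under calcium response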
TRPC6 activator: activators of mouse TRPC6 channel | HEK293-TRPC6 membrane potential dye fluorescence; stronger effect = higher value | B-score at 10 µM | Q61143 | hit rate 0.13% among 310,000 | AID 2550;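 active = B-score of the integrated fluorescence ratio above library mean plus 3 SD, and starting fluorescence ratio within library mean plus 5 SD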;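 also: higher score means more depolarization so channel activation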
TRPC4 spec 2: mouse TRPC4 off-target activity of TRPC6 inhibitors, second screen; HEK293 TRPC4/MOR, membrane potential dye fluorescence; channel activated by saturating DAMGO dose; shares compounds with TRPC6 inh; hit rate 42% among 920; inhibition, % at 10 µM;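 active = compounds whose fluorescence signal differed from control wells by over 3 SD, either direction, in both duplicate plates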
TRPC4 spec: mouse TRPC4 off-target activity of TRPC6 inhibitors. shares compounds with TRPC6 inh. hit rate 61% among 920. activity change, negative = inhibition, % at 10 µM. HEK293 TRPC4/mu-opioid, membrane potential fluorescence. AID 2777;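 active = rise or fall in signal beyond 3 SD of buffer-only wells in both replicate plates, either sign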;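 also: integrated kinetic ratio of fluorescence range over baseline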
HEK293 MPD ctr 2-1: parental HEK293 nonspecific activity of TRPC6 inhibitors, second screen; shares compounds with TRPC6 inh; parental HEK293 membrane potential dye fluorescence; maximal acetylcholine challenge after compound addition; signal change vs control, % at 10 µM; hit rate 31% among 920; AID 2779;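 active = membrane potential signal moving either way by over 3 SD of the maximum-effect control, in both duplicate plates, meaning non-specific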
HEK293 MPD ctr-1: counter-screen for TRPC6 inhibitors: effect in parental HEK293 cells | shares compounds with TRPC6 inh | parental HEK293 membrane potential dye fluorescence | membrane potential signal change, % at 10 µM | hit rate 60% among 920 | AID 2780;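 active = membrane potential signal shifting up or down by more than 3 SD of buffer-only wells, on both duplicate plates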
HEK293 MPD ctr-2: parental HEK293 nonspecific activity of TRPC6 modulators; membrane potential dye fluorescence; membrane potential signal change, % at 10 µM; shares compounds with TRPC6 inh; hit rate 51% among 2,400; AID 488924;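 active = membrane potential signal moves up or down beyond 5 SD from buffer-only wells, on both duplicate plates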
HEK293 MPD ctr 2-2: second counter-screen for TRPC6 modulators: effect in parental HEK293 cells | shares compounds with TRPC6 inh | membrane potential dye fluorescence; after compound, maximal acetylcholine stimulation | inhibition, % at 10 µM | hit rate 14% among 2,400 | AID 488926;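 active = membrane potential signal drops by more than 5 SD from the mean control signal, in both duplicate plates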;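 also: plate controls were acetylcholine ECmax control wells for no effect and buffer only wells for full effect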
TRPC4 ctr mod: tests whether TRPC6 modulators also affect mouse TRPC4 | hit rate 69% among 2,400 | percent change from control (negative = decrease, positive = increase), % at 10 µM | shares compounds with TRPC6 inh | HEK293 TRPC4/mu-opioid, membrane potential fluorescence;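 active = membrane potential signal moved up or down beyond 5 SD of buffer control wells, in both duplicate plates, actives on both sides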;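 also: plate controls were assay buffer wells for no effect and DAMGO maximal-effect wells for full effect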
TRPC4 ctr inh 2: mouse TRPC4 off-target activity of TRPC6 modulators, second screen; shares compounds with TRPC6 inh; HEK293 TRPC4/mu-opioid, membrane potential dye fluorescence; stimulated with maximal-effect DAMGO; inhibition, % at 10 µM; hit rate 55% among 2,400;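 active = drop in membrane potential signal beyond 5 SD of the control wells in both duplicate plates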;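 also: TRPC4 counter screen for TRPC6 hits run under conditions tuned for TRPC6 not TRPC4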
TRPC6 block conf: mouse TRPC6 inhibitor confirmation; HEK293-TRPC6, membrane potential dye, ACh-evoked depolarization; shares compounds with TRPC6 inh; hit rate 43% among 3,300; inhibition, % at 10 µM;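 active = fluorescence ratio falls more than 5 SD below the full-stimulation control mean, in both duplicate runs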;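 also: integrated fluorescence ratio of peak minus minimum over baseline after agonist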
TRPC6 act confirm: confirmation of mouse TRPC6 activators | HEK293-TRPC6 membrane potential dye fluorescence, FDSS | hit rate 11% among 2,800 | shares compounds with TRPC6 inh | AID 488961 | activation, % at 10 µM;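 active = ratio signal rise beyond 5 SD above unstimulated control wells' mean, seen in both duplicate runs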;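 also: plate controls were buffer EC0 wells for no effect and acetylcholine ECmax response for full effect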
An asterisk follows results filed as active; i = inactive; nt = no result shown. In the library only some 2.9% were active in any assay of this set; here they are far more common.

SMILES	TRPC4 block	TRPC4 agonist	Kir21 inh	TRPC6 inh	TRPC4 PAM	TRPC6 activator	TRPC4 spec 2	TRPC4 spec	HEK293 MPD ctr 2-1	HEK293 MPD ctr-1	HEK293 MPD ctr-2	HEK293 MPD ctr 2-2	TRPC4 ctr mod	TRPC4 ctr inh 2	TRPC6 block conf	TRPC6 act confirm
CN(C)c1cc(N/N=C/c2ccccc2C(F)(F)F)nc(N(C)C)n1	i	i	2.6	-5.1*	i	i	nt	nt	nt	nt	i	i	i	i	i	i
O=C(COc1ccc2ccc(=O)oc2c1)Nc1c(Cl)cccc1C(F)(F)F	i	i	0.12	i	i	i	nt	nt	nt	nt	nt	nt	nt	nt	nt	nt
COc1cc(/C=C2\C(=O)ON=C2c2ccccc2)cc(Br)c1O	i	i	-6.6*	i	i	16*	nt	nt	nt	nt	906%*	i	74%*	i	i	148%*
COc1ccc(Nc2nc(NCC3CCCO3)nc(N)c2[N+](=O)[O-])cc1 (stereo not drawn)	i	i	0.73	i	i	i	nt	nt	nt	nt	nt	nt	nt	nt	nt	nt
CCn1c(C)c(C(=O)c2ccccc2)c(C#N)c1C(=O)O	i	i	-0.33	i	i	i	nt	nt	nt	nt	nt	nt	nt	nt	nt	nt
CCCc1ncc(C(O)(c2ccccc2)c2ccccc2)n1C	i	i	-2.2	-8.8*	i	i	i	22%*	i	15%*	nt	nt	nt	nt	58%*	nt
C(=N\Nc1nc(Nc2ccccc2)nc(N2CCOCC2)n1)/c1c[nH]c2ccccc12	i	i	1.2	-6.1*	11*	i	nt	nt	nt	nt	i	i	-20%*	49%*	48%*	i
COc1ccc(C(=O)C2CCCN(Cc3cccn3-c3ccccn3)C2)cc1F (stereo not drawn)	i	i	-0.86	-12*	i	i	16%*	i	21%*	-0.1%*	nt	nt	nt	nt	107%*	i
COc1ccc(OC)c(/C=C2\SC(=S)N(C(C(=O)O)c3ccccc3)C2=O)c1 (stereo not drawn)	i	i	-2.6	i	i	18*	nt	nt	nt	nt	412%*	i	83%*	i	i	175%*
O=C(Nc1ncccc1O)c1ccc(Cl)c(S(=O)(=O)N2CCCCC2)c1	i	i	-1.6	i	i	i	nt	nt	nt	nt	nt	nt	nt	nt	nt	nt
O=C(Nc1cccnc1Cl)c1cccs1	i	i	1.3	-5.1*	i	i	nt	nt	nt	nt	i	i	i	i	i	i

From PubChem
